Measured values from ChEMBL document CHEMBL1153099, “2,4-Diaryl-4,6,7,8-tetrahydroquinazolin-5(1H)-one derivatives as anti-HBV agents targeting at capsid assembly” (Bioorg Med Chem Lett, 2010).

How the values were obtained:
Hepatitis B virus = test: Antiviral activity against HBV infected in human HepG2.2.15 cells assessed as inhibition of viral DNA replication; assay type: functional, organism-based, HepG2 2.2.15
Method in brief: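 HepG2.2.15 cells, which secrete virus-like particles. Reference anti-HBV agents were run as positive controls. IC50 is the mean of three experiments. A compound with no activity at its maximum nontoxic concentration was scored as not active.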

[1] = Cytotoxicity against human HepG2(2.2.15) cells; assay type: cell-based
Method in brief: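 Viability of HepG2.2.15 cells was read after 48 h of compound exposure. Cytotoxic IC50 is the mean of three experiments.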

[2] = Therapeutic index, ratio of IC50 for human HepG2(2.2.15) cells to IC50 for HBV; assay type: cell-based; details: read-out: Ratio IC50
[3] = Hepatitis B virus, HepG2 2.2.15, read-out: IC50

| Compound | IC50 (Hepatitis B virus; hepg2 2.2.15) | IC50 (Hepatitis B virus; [3]) | IC50 [1] | selectivity ratio [2] |
| --- | --- | --- | --- | --- |
| O=C1CCCC2=C1C(c1ccc(F)cc1Cl)N=C(c1ccco1)N2 (centres undefined) | Not Active |  | 717 µM |  |
| O=C1CCCC2=C1C(c1ccccc1)N=C(c1ccccn1)N2 (centres undefined) |  | 6.6 µM | 571 µM | 86.6 |
| O=C1CCCC2=C1C(c1ccccc1)N=C(c1cccnc1)N2 (centres undefined) | Not Active |  | 369 µM |  |
| O=C1CCCC2=C1C(c1ccc(F)cc1)N=C(c1ccccn1)N2 (centres undefined) | Not Active |  | 516 µM |  |
| O=C1CCCC2=C1C(c1ccc(F)cc1Cl)N=C(c1cccnc1)N2 (centres undefined) |  | 25.1 µM | 82.8 µM |  |
| O=C1CCCC2=C1C(c1ccc(F)cc1Cl)N=C(c1ncccc1F)N2 (centres undefined) |  | 1.1 µM | 1370 µM | 1240 |
| O=C1CCCC2=C1C(c1ccc(F)cc1Cl)N=C(c1c(F)cc(F)cc1F)N2 (centres undefined) | Not Active |  | 123 µM |  |
| O=C1CCCC2=C1C(c1ccccc1Cl)N=C(c1cnccn1)N2 (centres undefined) | Not Active |  | 1470 µM |  |
| COC(=O)C1=C(C)NC(c2ncc(F)cc2F)=N[C@H]1c1ccc(F)cc1Cl |  | 0.78 µM | 567 µM |  |
| O=C1CCCC2=C1C(c1ccccc1Cl)N=C(c1cccnc1)N2 (centres undefined) | Not Active |  | 1120 µM |  |
| O=C1CCCC2=C1C(c1ccc(F)cc1Cl)N=C(c1ccncc1)N2 (centres undefined) |  | 16.5 µM | 142 µM | 8.6 |
| CC1(C)CC(=O)C2=C(C1)NC(c1cccnc1)=NC2c1ccccc1 (centres undefined) |  | 22.4 µM | 173 µM | 7.74 |
| O=C1CCCC2=C1C(c1ccccc1Cl)N=C(c1ccccn1)N2 (centres undefined) | Not Active |  | 589 µM |  |
| O=C1CCCC2=C1C(c1ccc(F)cc1)N=C(c1cccnc1)N2 (centres undefined) | Not Active |  | 280 µM |  |
| Nc1ccn([C@@H]2CS[C@H](CO)O2)c(=O)n1 [LAMIVUDINE] |  | 0.22 µM |  |  |

Further lines, with some results ahead:

| IC50 (Hepatitis B virus; hepg2 2.2.15) | IC50 (Hepatitis B virus; [3]) | Compound | IC50 [1] | selectivity ratio [2] |
| --- | --- | --- | --- | --- |
|  | 0.44 µM | CC1(C)CC(=O)C2=C(C1)NC(c1cccnc1)=NC2c1ccc(F)cc1Cl (centres undefined) | 624 µM | 1420 |
|  | 26.2 µM | CC1(C)CC(=O)C2=C(C1)NC(c1cccnc1)=NC2c1ccccc1Cl (centres undefined) | 67.3 µM | 2.56 |
|  | 8.75 µM | O=C1CCCC2=C1C(c1ccc(F)cc1Cl)N=C(c1nccs1)N2 (centres undefined) | 47.7 µM | 5.73 |
|  | 2.3 µM | O=C1CCCC2=C1C(c1ccc(F)cc1Cl)N=C(c1cnccn1)N2 (centres undefined) | 777 µM | 338 |
| Not Active |  | CC1(C)CC(=O)C2=C(C1)NC(c1c(F)cc(F)cc1F)=NC2c1ccc(F)cc1Cl (centres undefined) | 5.6 µM |  |
|  | 4.92 µM | CC1(C)CC(=O)C2=C(C1)NC(c1ccncc1)=NC2c1ccc(F)cc1Cl (centres undefined) | 135 µM | 27.3 |
|  | 25.3 µM | CC1(C)CC(=O)C2=C(C1)NC(c1cccnc1)=NC2c1ccc(F)cc1 (centres undefined) | 145 µM | 5.73 |
|  | 1.05 µM | CC1(C)CC(=O)C2=C(C1)NC(c1ncc(F)cc1F)=NC2c1ccc(F)cc1Cl (centres undefined) | 41.2 µM | 39.2 |
|  | 3.12 µM | CC1(C)CC(=O)C2=C(C1)NC(c1nccs1)=NC2c1ccc(F)cc1Cl (centres undefined) | 57 µM | 19.2 |
| Not Active |  | CC1(C)CC(=O)C2=C(C1)NC(c1cnccn1)=NC2c1ccccc1Cl (centres undefined) | 623 µM |  |
|  | 14.2 µM | CC1(C)CC(=O)C2=C(C1)NC(c1cnccn1)=NC2c1ccc(F)cc1Cl (centres undefined) | 773 µM | 54.5 |
| Not Active |  | CC1(C)CC(=O)C2=C(C1)NC(c1ncccc1F)=NC2c1ccc(F)cc1Cl (centres undefined) | 371 µM |  |
|  | 4.3 µM | O=C1CCCC2=C1C(c1ccc(F)cc1Cl)N=C(c1ccccn1)N2 (centres undefined) | 620 µM | 144 |
